Results: ChEMBL document CHEMBL3997766, “Synthesis and pre-clinical studies of new amino-acid ester thiazolide prodrugs” (Eur J Med Chem, 2017)

Key:
[1] = tested on: Rattus norvegicus; test: Toxicity in Sprague-Dawley rat assessed as eosinophilic cytoplasmic bodies in epithelial cells of stomach at 10 to 75 mg/kg administered as oral gavage qd for 28 consecutive days followed by 2 weeks recovery period by microscopic method; type: organism-based; settings: in vivo, 336 h
Procedure, shortened: (§1)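 Sub-acute study in Sprague-Dawley rats dosed orally with a suspension at 10, 30 and 75 mg/kg once daily for 28 consecutive days. Four groups of up to 30 rats each (15M/15F).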

[2] = tested on: Rattus norvegicus; test: Toxicity in Sprague-Dawley rat assessed as effect on respiratory rate by measuring minute volume dose at 1000 mg/kg administered as single dose via oral gavage; type: organism-based; settings: in vivo
Procedure, shortened: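 Conscious rats in three groups of six (3M/3F) got single oral gavage doses of 100, 300 or 1000 mg/kg, with an untreated control group. Respiratory rate (breaths per minute), tidal volume and minute volume were recorded.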

[3] = tested on: Rattus norvegicus; test: Toxicity in Sprague-Dawley rat assessed as mixed cell inflammation in stomach at 30 to 75 mg/kg administered as oral gavage qd for 28 consecutive days measured on day 29 by microscopic method; type: organism-based; settings: in vivo
Procedure, shortened: (§2)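 Sub-acute study in Sprague-Dawley rats: 10, 30 or 75 mg/kg given orally once a day for 28 consecutive days as a yellow suspension. There were 4 groups of up to 30 rats each (15M/15F), including a control. Body weight, clinical observations and terminal findings were assessed.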

[4] = tested on: Rattus norvegicus; test: Cmax in Sprague-Dawley rat assessed as Tizoxanide level in plasma at 6 mg/kg, iv administered as single dose; type: ADME, organism-based; parameters: dose 6 mg/kg, route intravenous; settings: in vivo
Procedure, shortened: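 Rats in groups of three received one compound as a single oral dose (30 mg/kg) or a single intravenous injection (6 mg/kg), with four compounds studied separately. Serial blood samples were drawn at 5, 10, 15 and 30 min and at 1, 2, 4, 8, 23 and 24 h post-dose. Plasma parent drug and metabolites were quantified and PK parameters were derived.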

[5] = tested on: Rattus norvegicus; test: Toxicity in Sprague-Dawley rat assessed as epithelial hyperplasia in stomach at 75 mg/kg administered as oral gavage qd for 28 consecutive days followed by 2 weeks recovery period by microscopic method; type: organism-based; settings: in vivo, 336 h; procedure, shortened: as §1
[6] = tested on: Rattus norvegicus; test: AUC (0 to t) in male Sprague-Dawley rat assessed as Tizoxanide-glucuronide level in plasma at 6 mg/kg, iv administered as single dose; type: ADME, organism-based; settings: in vivo
Procedure, shortened: (§3)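 Plasma tizoxanide and tizoxanide glucuronide were measured and PK parameters derived. AUCs were dose-corrected to 30 mg/kg for bioavailability.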

[7] = tested on: Rattus norvegicus; test: Toxicity in Sprague-Dawley rat assessed as effect on food consumption at 10 to 75 mg/kg administered as oral gavage qd for 28 consecutive days measured once per week during compound dosing; type: organism-based; settings: in vivo; procedure, shortened: as §2
[8] = tested on: Rattus norvegicus; test: AUC (0 to t) in Sprague-Dawley rat assessed as Tizoxanide level in plasma at 6 mg/kg, iv administered as single dose; type: ADME, organism-based; settings: in vivo; procedure, shortened: as §3
[9] = tested on: Rattus norvegicus; test: Toxicity in Sprague-Dawley rat assessed as hemorrhage in stomach at 75 mg/kg administered as oral gavage qd for 28 consecutive days followed by 2 weeks recovery period by microscopic method; type: organism-based; settings: in vivo, 336 h; procedure, shortened: as §1
[10] = tested on: Rattus norvegicus; test: Toxicity in Sprague-Dawley rat assessed as body weight gain at 75 mg/kg administered as oral gavage qd for 28 consecutive days measured during last 3 weeks of dosing; type: organism-based; settings: in vivo, 504 h; procedure, shortened: as §1
[11] = tested on: Plasma; test: Drug metabolism in Sprague-Dawley rat assessed as Tizoxanide in plasma at 28 mg/kg, po measured at 0.083 hrs post dose; type: ADME, organism-based; settings: in vivo
[12] = tested on: Rattus norvegicus; test: Toxicity in Sprague-Dawley rat assessed as decrease in urine specific gravity at 30 to 75 mg/kg administered as oral gavage qd for 28 consecutive days followed by 2 weeks recovery period measured on day 43; type: organism-based; settings: in vivo, 336 h; procedure, shortened: as §1
[13] = tested on: Plasma; test: Prodrug activation in Sprague-Dawley rat assessed as tizoxanide formation in plasma at 6.3 mg/kg, iv administered as single dose measured after 5 mins; type: organism-based; settings: in vivo
Procedure, shortened: (§4)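 Rats in groups of three got a single oral dose (30 mg/kg) or a single intravenous injection (6 mg/kg). Serial blood samples were taken at 5, 10, 15 and 30 min and at 1, 2, 4, 8, 23 and 24 h post-dose for plasma drug and glucuronide levels. Bioavailability came from oral versus intravenous AUC after dose correction to 30 mg/kg.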

[14] = tested on: Rattus norvegicus; test: Toxicity in Sprague-Dawley rat assessed as eosinophilic cytoplasmic bodies in epithelial cells of duodenum at 75 mg/kg administered as oral gavage qd for 28 consecutive days followed by 2 weeks recovery period by microscopic method; type: organism-based; settings: in vivo, 336 h; procedure, shortened: as §1
[15] = tested on: Canis familiaris; test: Toxicity in Beagle dog assessed as effect on urinalysis parameters up to 25 mg/kg, po administered as gelatin capsule once daily for 28 days measured on day 29; type: organism-based, Canis lupus familiaris; settings: in vivo, 672 h
Procedure, shortened: (§5)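 Sub-acute study in Beagle dogs dosed orally by gelatin capsule at 5, 15 and 25 mg/kg once a day for 28 consecutive days.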

[16] = tested on: Rattus norvegicus; test: Toxicity in Sprague-Dawley rat assessed as decrease in serum alanine transferase level at 75 mg/kg administered as oral gavage qd for 28 consecutive days followed by 2 weeks recovery period measured on day 43; type: organism-based; settings: in vivo, 336 h; procedure, shortened: as §1
[17] = tested on: Rattus norvegicus; test: Toxicity in Sprague-Dawley rat assessed as decrease in absolute kidney weight at 75 mg/kg administered as oral gavage qd for 28 consecutive days measured on day 29; type: organism-based; settings: in vivo; procedure, shortened: as §1
[18] = tested on: Rattus norvegicus; test: Toxicity in Sprague-Dawley rat assessed as mucosal hyperplasia in duodenum at 75 mg/kg administered as oral gavage qd for 28 consecutive days measured on day 29 by microscopic method; type: organism-based; settings: in vivo
Procedure, shortened: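 Sub-acute oral toxicity study in Sprague-Dawley rats. The drug was given once daily for 28 consecutive days at 10, 30 or 75 mg/kg, formulated as a suspension. There were 4 groups of up to 30 rats each (15 male, 15 female). The study evaluated systemic exposure to the drug.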

[19] = tested on: Rattus norvegicus; test: Toxicity in Sprague-Dawley rat assessed as early death at 10 to 75 mg/kg administered as oral gavage qd for 28 consecutive days measured up to day 43; type: organism-based; settings: in vivo; procedure, shortened: as §2
[20] = tested on: Rattus norvegicus; test: Tmax in Sprague-Dawley rat assessed as Tizoxanide level in plasma at 28 mg/kg, po; type: ADME, organism-based; settings: in vivo; procedure, shortened: as §4
[21] = tested on: Rattus norvegicus; test: Elimination half life in Sprague-Dawley rat assessed as Tizoxanide level at 28 mg/kg, po; type: ADME, organism-based; settings: in vivo
[22] = tested on: Canis familiaris; test: Toxicity in Beagle dog assessed as thickened duodenum up to 25 mg/kg, po administered as gelatin capsule once daily for 28 days measured on day 29; type: organism-based, Canis lupus familiaris; settings: in vivo, 672 h; procedure, shortened: as §5
[23] = tested on: Rattus norvegicus; test: Neurotoxicity in Sprague-Dawley rat assessed as decreased abdominal tone at 1000 mg/kg administered via oral gavage as single dose after 4 to 24 hrs; type: toxicity, organism-based; settings: in vivo
Procedure, shortened: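 Three groups of 10 rats (5M/5F) received a single dose by oral gavage of 100, 300 or 1000 mg/kg, and an untreated group served as control. Clinical signs of CNS effects were recorded at 4 and 24 h after treatment.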

[24] = tested on: Rattus norvegicus; test: Oral bioavailability in Sprague-Dawley rat assessed as Tizoxanide-glucuronide level at 28 mg/kg; type: ADME, organism-based; settings: in vivo; procedure, shortened: as §4
[25] = tested on: Rattus norvegicus; test: Toxicity in Sprague-Dawley rat assessed as effect on tidal volume at 100 to 1000 mg/kg administered as single dose via oral gavage; type: organism-based; settings: in vivo
Procedure, shortened: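 Respiratory safety study: conscious rats, 3 groups of 6 (3M/3F), given single oral-gavage doses of 100, 300 or 1000 mg/kg, with an untreated control group. Respiratory rate (breaths per minute), tidal volume and minute volume were recorded, and mortality was noted.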

[26] = tested on: Canis familiaris; test: Toxicity in Beagle dog administered orally as gelatin capsule once daily for 28 days; parameters: species or system Canis lupus familiaris; settings: in vivo, po, 672 h
Procedure, shortened: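 Sub-acute study in Beagle dogs: 5, 15 or 25 mg/kg/day given orally in a single gelatin capsule once a day for 28 consecutive days to assess systemic exposure and toxicity, with NOAEL determination.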

CC(C)(C)[C@H](N)C(=O)Oc1ccccc1C(=O)Nc1ncc([N+](=O)[O-])s1.Cl
Activity [1]: Non-Toxic
Activity [2]: Toxic
Activity [3]: Toxic
Cmax [4]: 12800 ng/mL
Activity [5]: Non-Toxic
AUCt [6]: 13600 ng·h/mL
Activity [7]: Non-Toxic
AUCt [8]: 5210 ng·h/mL
Activity [9]: Non-Toxic
Activity [10]: Non-Toxic
Drug metabolism [11]: Metabolite_Detected
Activity [12]: Toxic
Drug metabolism [13]: Metabolite_Detected
Activity [14]: Non-Toxic
Activity [15]: Non-Toxic
Activity [16]: Toxic
Activity [17]: Toxic
Activity [18]: Toxic
Activity [19]: Non-Toxic
Tmax [20]: 5 to 15 min
beta t1/2 [21]: 33 min
Activity [22]: Non-Toxic
Activity [23]: Toxic
F [24]: 13%
Activity [25]: Toxic
NOAEL [26]: 25 mg/kg/day
